One test deals with T1, Monoglyceride lipase (Homo sapiens, UniProt Q99685).
T1 sequence (Q99685 whole entry): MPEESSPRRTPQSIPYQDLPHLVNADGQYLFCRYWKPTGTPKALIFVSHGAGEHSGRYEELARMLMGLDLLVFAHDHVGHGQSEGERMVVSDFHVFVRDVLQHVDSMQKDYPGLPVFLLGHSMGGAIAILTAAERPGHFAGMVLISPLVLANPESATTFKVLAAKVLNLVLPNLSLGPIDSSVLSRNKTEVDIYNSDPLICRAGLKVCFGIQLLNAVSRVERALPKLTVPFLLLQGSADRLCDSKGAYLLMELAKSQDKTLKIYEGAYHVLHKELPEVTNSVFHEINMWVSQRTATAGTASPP
Briefly: Inhibition of MAGL (unknown origin) in human U-937 cells using [ethanolamine-1-3H]AEA as substrate preincubated for 30 mins followed by substrate addition measured after 15 mins by liquid scintillation spectroscopy. The class given is cell-based.

Test [1] concerns Mus musculus. The test is described as follows: In vivo agonist activity at CB1R in BALB/c mouse assessed as induction of analgesia at 50 mg/kg, ip measured after 1 hr by hot plate test. Type of test: functional, organism-based. The gist of the method:
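Male BALB/c mice (8–10 weeks) given compound in pure DMSO intraperitoneally, 5–8 mice per group. Hot plate at 54–56 °C inside a Plexiglas cylinder, 1 h post-dose. Read-out is latency to first nociceptive response (paw lick or foot shake). Groups compared with vehicle by Kruskal–Wallis then Mann–Whitney.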

In test [2] the test system is Mus musculus. The test is described as follows: In vivo agonist activity at CB1R in BALB/c mouse assessed as induction of hypolocomotion at 50 mg/kg, ip measured after 1 hr by rotarod test. Type of test: functional, organism-based. Summed up:
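Male BALB/c mice (8–10 weeks) given compound in pure DMSO intraperitoneally, 5–8 mice per group. Rotarod at 6 rpm, 1 h post-dose. Read-out is latency to fall, cutoff 120 s, over three trials. Groups compared with vehicle by Kruskal–Wallis then Mann–Whitney.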

Test [3] deals with T2, Fatty-acid amide hydrolase 1 (Homo sapiens, UniProt O00519).
T2 sequence (O00519 whole entry): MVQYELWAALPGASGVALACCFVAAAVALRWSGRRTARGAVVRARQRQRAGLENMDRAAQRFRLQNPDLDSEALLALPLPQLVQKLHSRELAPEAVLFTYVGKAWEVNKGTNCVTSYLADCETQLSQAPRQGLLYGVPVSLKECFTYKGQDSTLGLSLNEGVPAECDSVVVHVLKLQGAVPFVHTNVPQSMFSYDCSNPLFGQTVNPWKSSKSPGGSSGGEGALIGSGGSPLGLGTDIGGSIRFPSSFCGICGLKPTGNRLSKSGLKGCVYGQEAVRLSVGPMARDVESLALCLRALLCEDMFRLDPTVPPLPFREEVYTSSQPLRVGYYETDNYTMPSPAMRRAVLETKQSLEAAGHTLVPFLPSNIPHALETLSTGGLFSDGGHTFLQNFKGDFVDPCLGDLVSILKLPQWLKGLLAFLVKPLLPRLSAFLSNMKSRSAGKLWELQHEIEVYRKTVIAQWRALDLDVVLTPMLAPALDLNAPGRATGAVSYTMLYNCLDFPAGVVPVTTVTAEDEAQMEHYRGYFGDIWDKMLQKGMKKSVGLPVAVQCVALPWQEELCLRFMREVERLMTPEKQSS
Briefly: Inhibition of FAAH (unknown origin) in human U-937 cells using [ethanolamine-1-3H]AEA as substrate preincubated for 30 mins followed by substrate addition measured after 15 mins by liquid scintillation spectroscopy. Type of test: cell-based. Summed up: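 U937 cell homogenate (100 μg) in 10 mM Tris-HCl, 1 mM EDTA, 0.1% fatty-acid-free BSA, pH 8. Compound preincubated 30 min at 37 °C, then 100 nM AEA with 1 nM [ethanolamine-1-3H]AEA tracer added for 15 min at 37 °C. Stopped with cold CHCl3/MeOH (1:1); tritium counted in aqueous phase.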

In test [4] the target is T3, Lysophosphatidylserine lipase ABHD12 (Homo sapiens, UniProt Q8N2K0).
T3 sequence (Q8N2K0 whole entry): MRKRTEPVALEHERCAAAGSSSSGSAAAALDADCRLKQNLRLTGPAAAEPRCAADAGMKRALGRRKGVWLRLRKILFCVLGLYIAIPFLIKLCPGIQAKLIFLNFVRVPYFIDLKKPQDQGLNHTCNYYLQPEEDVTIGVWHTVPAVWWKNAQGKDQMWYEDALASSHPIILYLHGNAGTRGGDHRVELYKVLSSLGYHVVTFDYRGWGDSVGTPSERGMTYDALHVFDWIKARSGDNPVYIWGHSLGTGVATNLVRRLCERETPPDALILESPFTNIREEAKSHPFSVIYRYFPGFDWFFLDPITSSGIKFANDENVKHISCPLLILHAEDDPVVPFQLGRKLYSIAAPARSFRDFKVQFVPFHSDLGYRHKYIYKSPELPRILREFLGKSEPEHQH
Briefly: Inhibition of human ABHD12 transfected in HEK293 cells using 2-OG as substrate preincubated for 30 mins followed by substrate addition measured after 5 mins by liquid scintillation spectroscopy. Type of test: cell-based. Summed up:
(§1)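 Homogenate (40 μg) of HEK-293 cells stably expressing hABHD6 or hABHD12, in […], 0.1% BSA, pH 7.6. Compound preincubated 30 min at 37 °C, then 10 μM 2-OG for 5 min at 37 °C. Tritium counted in aqueous phase; non-transfected HEK293 hydrolysis subtracted. Positive controls: WWL70 10 μM (ABHD6), THL 20 μM (ABHD12). At least two experiments in triplicate, mean ± SD.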

Test [5] relates to Mus musculus. The test is described as follows: In vivo agonist activity at CB1R in BALB/c mouse assessed as catalepsy like behaviour at 50 mg/kg, ip measured after 1 hr by bar test. Type of test: functional, organism-based. Summed up:
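Male BALB/c mice (8–10 weeks) given compound in pure DMSO intraperitoneally, 5–8 mice per group. Bar test at 1 h: forelimbs placed on a 4 cm high bar. End-point is both front limbs removed or held over 120 s. Three trials per mouse. Groups compared with vehicle by Kruskal–Wallis then Mann–Whitney.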

In test [6] the test system is Mus musculus. The test is described as follows: In vivo agonist activity at CB1R in BALB/c mouse assessed as induction of hypothermia at 50 mg/kg, ip measured after 1 hr by rectal measurement method. Type of test: functional, organism-based. Summed up:
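Male BALB/c mice (8–10 weeks) given compound in pure DMSO intraperitoneally, 5–8 mice per group. Rectal temperature taken by thermocouple probe before dosing and 1 h after. Change is expressed as basal minus post-injection temperature. Groups compared with vehicle by Kruskal–Wallis then Mann–Whitney.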

Test [7] has as its target T4, Monoacylglycerol lipase ABHD6 (Homo sapiens, UniProt Q9BV23).
T4 sequence (Q9BV23 whole entry): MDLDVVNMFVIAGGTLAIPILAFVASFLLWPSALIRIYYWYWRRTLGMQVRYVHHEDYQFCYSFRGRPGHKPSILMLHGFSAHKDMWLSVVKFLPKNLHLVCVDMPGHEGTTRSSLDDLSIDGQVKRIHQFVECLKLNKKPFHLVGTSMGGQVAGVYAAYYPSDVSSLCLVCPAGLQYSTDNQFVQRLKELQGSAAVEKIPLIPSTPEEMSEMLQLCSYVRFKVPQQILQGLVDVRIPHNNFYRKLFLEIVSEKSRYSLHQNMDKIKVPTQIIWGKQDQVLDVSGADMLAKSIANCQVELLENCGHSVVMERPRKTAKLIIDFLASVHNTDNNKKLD
The test is described as follows: Inhibition of human ABHD6 transfected in HEK293 cells using 2-OG as substrate preincubated for 30 mins followed by substrate addition measured after 5 mins by liquid scintillation spectroscopy. Type of test: cell-based. The gist of the method: as §1

The record followed here is ChEMBL document CHEMBL4840315, “Δ9-cis-Tetrahydrocannabinol: Natural Occurrence, Chirality, and Pharmacology” (J Nat Prod, 2021).

The source made the active and inactive calls. Some results are limits rather than exact numbers.

For `CCCCCc1cc(O)c2c(c1)OC(C)(C)[C@H]1CCC(C)=C[C@@H]21`, the IC50 on Monoglyceride lipase was over 100 µM; in test [3], 36.3 µM; in test [4], 14.1 µM; in test [7], 39.8 µM. Also, the result in the test on Mus musculus [1], with Mus musculus [2], with Mus musculus [5] and in the test with Mus musculus [6] was Active.

For `CCCCCc1cc(O)c2c(c1)OC(C)(C)[C@@H]1CCC(C)=C[C@@H]21` [DRONABINOL], the IC50 at Monoglyceride lipase was over 100 µM; in test [3], 43.6 µM; in test [4], 11.6 µM; in test [7], 48.2 µM. The result in the test on Mus musculus [1], with Mus musculus [2], in the test with Mus musculus [5] and in the test with Mus musculus [6] was Active.

`CCCCCc1cc(O)c2c(c1)OC(C)(C)[C@@H]1CCC(C)=C[C@H]21`: the IC50 at Monoglyceride lipase is over 100 µM; in test [3], over 80 µM; in test [4] it was 28.8 µM; in test [7], 35.1 µM.
